In brackets after ≈: the same amount, converted by molar mass.

10 molecules from ChEMBL document CHEMBL5137098, “Discovery of Substituted Di(pyridin-2-yl)-1,2,4-thiadiazol-5-amines as Novel Macrofilaricidal Compounds for the Treatment of Human Filarial Infections” (J Med Chem, 2022) can be followed below.

Data set [1] in a line: Metabolic stability in human liver microsome assessed as compound remaining at 3 uM measured at 30 mins in presence of NADPH by LC-MS/MS analysis. Format: ADME. The settings on record: liver microsomes, read-out: Stability. The essentials: (§1)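 Liver microsomes at 0.3 mg/mL with 1 mM NADPH in 200 mM phosphate buffer plus 2 mM MgCl2, pH 7.4, at 37 °C. Substrate 3 µM, incubated 30 min, triplicate. Percent remaining measured by LC-MS/MS.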

Data set [2] in a line: Metabolic stability in rat liver microsome assessed as compound remaining at 3 uM measured at 30 mins in presence of NADPH by LC-MS/MS analysis. The class given is ADME. The note with it: liver microsomes, read-out: Stability. The essentials:
as §1

Data set [3] relates to Litomosoides sigmodontis. The data set can be described thus: Antiparasitic activity against Litomosoides sigmodontis infected in BALB/c mouse assessed as reduction in worm burden at 30 mg/kg, po TID administered for 5 days. Format: functional. The note with it: time 5 day. Details: scale not given: the % may be the effect or the level left.
Data set [4] in a line: Metabolic stability in human liver S9 fraction assessed as compound remaining at 3 uM measured at 60 mins by LC-MS/MS analysis. The class given is ADME, subcellular. The note with it: read-out: Stability.
Data set [5] deals with Litomosoides sigmodontis. Briefly: Antiparasitic activity against Litomosoides sigmodontis infected in BALB/c mouse assessed as reduction in worm burden at 30 mg/kg, sc BID administered for 7 days. Format: functional. More on the design: scale not given: the % may be the effect or the level left. The note with it: time 7 day.
A short description of data set [6]: Metabolic stability in rat liver S9 fraction assessed as compound remaining at 3 uM measured at 60 mins by LC-MS/MS analysis. The class given is ADME, subcellular. The settings on record: read-out: Stability.
Data set [7] deals with TK6. The data set can be described thus: Cytotoxicity in human TK6 cells in presence of Aroclor 1254-induced rat liver S9 fraction by micronucleus test. The class given is toxicity, cell-based.
A short description of data set [8]: Mutagenicity in Salmonella typhimurium TA1535 in absence of liver S9 fraction by AMES test. The class given is toxicity. The note with it: salmonella enterica subsp. enterica serovar typhimurium.
Data set [9] is described as follows: Mutagenicity in Escherichia coli WP2 uvrA in absence of liver S9 fraction by AMES test. The class given is toxicity.
A short description of data set [10]: Mutagenicity in Salmonella typhimurium TA100 in presence of liver S9 fraction by AMES test. Format: toxicity, subcellular. The settings on record: salmonella enterica subsp. enterica serovar typhimurium.
For data set [11], the system named is Onchocerca volvulus. Briefly: Antiparasitic activity against Onchocerca volvulus L5 assessed as reduction in motility at 1 uM. More on the design: scale not given: the % may be the effect or the level left.
Data set [12] can be described thus: Mutagenicity in Salmonella typhimurium TA98 in presence of liver S9 fraction by AMES test. The settings on record: salmonella enterica subsp. enterica serovar typhimurium. Format: toxicity, subcellular.
Data set [13] can be described thus: Mutagenicity in Escherichia coli WP2 uvrA in presence of liver S9 fraction by AMES test. Format: toxicity, subcellular.
The nature of data set [14]: Mutagenicity in Salmonella typhimurium TA1535 in presence of liver S9 fraction by AMES test. Format: toxicity, subcellular. The note with it: salmonella enterica subsp. enterica serovar typhimurium.
Data set [15] can be described thus: Mutagenicity in Salmonella typhimurium TA98 in absence of liver S9 fraction by AMES test. The note with it: salmonella enterica subsp. enterica serovar typhimurium. Format: toxicity.
Data set [16] can be described thus: Mutagenicity in Salmonella typhimurium TA97 in presence of liver S9 fraction by AMES test. The class given is toxicity, subcellular. The settings on record: salmonella enterica subsp. enterica serovar typhimurium.
The nature of data set [17]: Mutagenicity in Salmonella typhimurium TA100 in absence of liver S9 fraction by AMES test. Format: toxicity. The settings on record: salmonella enterica subsp. enterica serovar typhimurium.
Data set [18] in a line: Mutagenicity in Salmonella typhimurium TA97 in absence of liver S9 fraction by AMES test. The settings on record: salmonella enterica subsp. enterica serovar typhimurium. Format: toxicity.
Data set [19] has as its system Litomosoides sigmodontis. The data set can be described thus: Antiparasitic activity against Litomosoides sigmodontis infected in BALB/c mouse assessed as reduction in worm burden at 30 mg/kg, po BID administered for 6 days. The settings on record: time 6 day. Format: functional. Details: scale not given: the % may be the effect or the level left.
For data set [20], the system named is Litomosoides sigmodontis. Briefly: Antiparasitic activity against Litomosoides sigmodontis infected in BALB/c mouse assessed as reduction in worm burden at 30 mg/kg, po BID administered for 7 days. Format: functional. Details: scale not given: the % may be the effect or the level left. The note with it: time 7 day.
The test system of data set [21] is Litomosoides sigmodontis. Briefly: Antiparasitic activity against Litomosoides sigmodontis infected in Meriones assessed as reduction in worm burden at 15 mg/kg, sc BID administered for 7 days. The settings on record: time 7 day. The class given is functional. More on the design: scale not given: the % may be the effect or the level left.
In data set [22] the test system is Litomosoides sigmodontis. Briefly: Antiparasitic activity against Litomosoides sigmodontis infected in BALB/c mouse assessed as reduction in worm burden at 10 mg/kg, po qd administered for 7 days. Format: functional. More on the design: scale not given: the % may be the effect or the level left. The note with it: time 7 day.
Data set [23] in a line: Metabolic stability in mouse liver microsome assessed as compound remaining at 3 uM measured at 30 mins in presence of NADPH by LC-MS/MS analysis. The class given is ADME. The settings on record: liver microsomes, read-out: Stability. The essentials: as §1
In data set [24] the test system is Onchocerca gutturosa. Briefly: Anti-filarial activity against Onchocerca gutturosa adult worms assessed as reduction in worm motility measured every 24 hrs for 5 days by olympus inverted microscopic analysis. The class given is functional, organism-based. The essentials:
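Adult worm motility read every 24 h, ending at 120 h. Serial 1-in-4 drug dilutions run to the activity endpoint. EC50 for motility reduction given as geomean, n=2.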

Data set [25] in a line: Kinetic solubility of compound incubated for 24 hrs. Format: physicochemical. The note with it: read-out: Kinetic_solubility. The essentials:
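10 mM DMSO stock diluted into buffer to 200 µM final, 2% DMSO, run in duplicate. Buffers were pH 7.4 0.1 M potassium phosphate, pH 2.2, 6.8 and 5. Shaken 24 h at room temperature in a filter plate, then filtered by positive pressure. Single-point calibration against DMSO standards.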

The nature of data set [26]: Octanol/water distribution coefficient, logD of the compound at pH 7.4 sonicated for 30 mins followed by 24 hrs shaking. Format: physicochemical. In a few lines: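 Octanol/pH 7.4 0.1 M potassium phosphate partition. Sample at 1000 uM from 10 mM DMSO stock, 10% DMSO final. Sonicated 30 min, then shaken 24 h at 750 rpm at room temperature. Plate centrifuged 3600 rpm for 30 min.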

In the case of `COc1ccc(Nc2nc(-c3ccccn3)ns2)nc1`, the remaining at 0.5 h, 3 µM was 90% in data set [1] and 78% in [2]. Besides, in data set [3], the Activity was determined as 50.1%.
For the molecule `Cc1cccnc1Nc1nc(-c2ccc(OC3CCN(C4CC4)CC3)cn2)ns1`, the remaining at 1 h, 3 µM in data set [4] came out at 83%; in data set [6], 76%. Besides, the Activity in [5] is 85.5%.
Turning to `Cc1nccnc1Nc1nc(-c2ccc(OC(C)C)cn2)ns1`, the Activity entry in data set [7] is on record as “Non-Toxic”. In addition, the figures for the remaining at 1 h, 3 µM in [4] and in data set [6] were 94% and 100%, respectively.
On to `CC(C)Oc1ccc(-c2nsc(Nc3ncccc3N(C)C)n2)nc1`, for which the Activity result is “Non-Toxic” in data set [8]; “Non-Toxic” in data set [9]; “Non-Toxic” in data set [10]; 100% in data set [11]; “Non-Toxic” in data set [12]; “Non-Toxic” in [13]. Moreover, the Activity entry in data set [14], in data set [15], in [16], in [17] and in data set [18] was “Non-Toxic” throughout. For the same molecule, the remaining at 1 h, 3 µM in data set [4] turned out to be 86%; in [6], 79%.
For the molecule `CC(C)c1ccnc(-c2nsc(Nc3cc(C(F)(F)F)ccn3)n2)c1`, the results for the remaining at 1 h, 3 µM in [4] and in data set [6] were 65% and 45%, respectively. In addition, in data set [19], the Activity was found to be 46%.
On to `CC(C)Oc1ccc(-c2nsc(Nc3ncccc3C(C)C)n2)nc1`, for which the remaining at 1 h, 3 µM in [4] stood at 99%; in [6], 82%. Besides, the Activity in [20] came out at 58.8%.
Regarding `CC(=O)N(C)c1cccnc1Nc1nc(-c2ccc(OC(C)C)cn2)ns1`, the Activity entry in data set [8] is “Non-Toxic”; in data set [9] it was “Non-Toxic”; in data set [10], “Non-Toxic”; in data set [12] it was “Non-Toxic”; in data set [13] it was “Non-Toxic”; in [21], 58.9%. Further, the Activity entry in data set [14], in data set [15], in data set [16], in data set [17] and in [18] was “Non-Toxic” throughout.
On to `Cc1cccnc1Nc1nc(-c2ccc(OC(C)C)cn2)ns1`, for which, in data set [22], the Activity turned out to be 58.8%. For the same molecule, the remaining at 1 h, 3 µM in data set [4] and in data set [6] was 100% throughout.
As for `Cc1cccnc1Nc1n[nH]c(-c2ccc(OC3CCOCC3)cn2)n1`, the remaining at 0.5 h, 3 µM in data set [1] came to 92%; in data set [23], 70%.
In the case of `Cc1cccnc1-c1nsc(Nc2ccc(N3CCCC3)cn2)n1`, the 50% effective concentration (EC50) in data set [24] was determined as 40 nM. Besides, the remaining at 1 h, 3 µM in [4] stood at 86%; in data set [6], 61%. Besides, the solubility kinetic at 24 h in data set [25] amounted to 2.17 µM (≈ 0.734 µg/mL). The logD at 24.5 h in data set [26] stood at 2.65.
